From ChEMBL document CHEMBL1121718, “Novel tetracyclic spiropiperidines. 1. 3-Aryl-1,3-dihydrospiro[benzo[c]thiophene-1,4'-piperidines] as potential antidepressants” (1981)

Tests used:
[1] = system: Mus musculus; assay: Antidepressant activity was measured by the inhibition of tetrabenazine ptosis in mice after po administration.; format: functional
Summary of the method: (§1)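 Male Charles River CD-1 mice (20–30 g), groups of five, dosed orally with compound in distilled water plus a few drops of Tween 80. Tetrabenazine methanesulfonate was given at 40 mg/kg ip 60 min later. After another 30 min, ptosis was scored 0–2 (eyes open, half-open, closed). ED50 and 95% confidence intervals came from linear regression of the scores.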

[2] = system: Mus musculus; assay: Antidepressant activity was measured by the inhibition of tetrabenazine (TBZ) ptosis in mice after i.p. administration.; format: functional; details: ip
Summary of the method: as §1, with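 “ip” for “orally”, “30” for “60”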

[3] = system: Rattus norvegicus; assay: Antidepressant activity was measured by the potentiation of head twitching induced by 5-hydroxy-tryptophan in pargyline-pretreated rats after po administration.
[4] = system: Rattus norvegicus; assay: Antidepressant activity was measured by the potentiation of head twitching induced by 5-hydroxy-tryptophan in pargyline-pretreated rats after ip administration; format: functional
Summary of the method: (§2)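 Male Wistar rats (150–200 g), six per group (ten per dose in dose-range runs), received pargyline HCl 75 mg/kg sc 4 h before testing. Compound in distilled water plus Tween 80 was given ip 30 min before, then L-5-HTP 1.0 mg/kg ip. From 5 min after 5-HTP, rats were observed 15 min for head twitching with coarse tremors. Results are percent potentiation normalized to vehicle; ED50 with 95% limits by linear regression.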

[5] = system: Mus musculus; assay: Antidepressant activity was measured by the inhibition of tetrabenazine (TBZ) ptosis in mice after ip administration; format: functional
Summary of the method: as §1, with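 “ip” for “orally”, “30” for “60”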

[6] = system: Mus musculus; assay: Antidepressant activity was measured by the inhibition of tetrabenazine (TBZ) ptosis in mice after po administration; format: functional; summary of the method: as §1
[7] = system: Rattus norvegicus; assay: Antidepressant activity was measured by the potentiation of head twitching induced by 5-hydroxy-tryptophan in pargyline-pretreated rats after ip administration;d=Seizures before 5-HTP dosing; format: functional, organism-based; summary of the method: as §2
[8] = system: Rattus norvegicus; assay: Antidepressant activity was measured by the potentiation of head twitching induced by 5-hydroxy-tryptophan in pargyline-pretreated rats after ip administration; d= Seizures before 5-HTP dosing; format: functional, organism-based; summary of the method: as §2
[9] = system: Mus musculus; assay: Antidepressant activity was measured by the inhibition of tetrabenazine (TBZ) ptosis in mice after po administration […]; format: functional

Compound: Clc1ccc(C2SC3(CCNCC3)c3ccccc32)cc1 (stereo not given)
- ED50 [1]: 1.6 mg/kg
- ED50 [2]: 2.1 mg/kg
- ED50 [3]: 0.78 mg/kg
- ED50 [4]: 0.03 mg/kg

Compound: CN1CCC2(CC1)SC(c1ccc(F)cc1)c1ccccc12 (stereo not given)
- ED50 [1]: 3.1 mg/kg
- ED50 [2]: 1.4 mg/kg
- ED50 [4]: 1.5 mg/kg

Compound: CN1CCC2(CC1)SC(c1ccc(Cl)cc1)c1ccccc12 (stereo not given)
- ED50 [1]: 1.4 mg/kg
- ED50 [2]: 1.3 mg/kg
- ED50 [4]: 0.4 mg/kg

Compound: CN1CCC2(CC1)SC(c1cccc(F)c1)c1ccccc12 (stereo not given)
- ED50 [1]: 3.3 mg/kg
- ED50 [2]: 0.83 mg/kg
- ED50 [4]: > 10 mg/kg

Compound: Clc1ccc(C2SC3(CCNCC3)c3ccccc32)cc1Cl (stereo not given)
- ED50 [1]: 0.82 mg/kg
- ED50 [4]: 0.4 mg/kg

Compound: CNCCC(Oc1ccc(C(F)(F)F)cc1)c1ccccc1 (stereo not given) [FLUOXETINE]
- ED50 [4]: 0.6 mg/kg

Compound: Cc1ccccc1C1SC2(CCNCC2)c2ccccc21 (stereo not given)
- ED50 [1]: 1.4 mg/kg
- ED50 [4]: 2.8 mg/kg

Compound: Clc1ccccc1C1SC2(CCNCC2)c2ccccc21 (stereo not given)
- ED50 [1]: 2.2 mg/kg
- ED50 [4]: 4.4 mg/kg

Compound: CN1CCC2(CC1)SC(c1ccc(Cl)c(Cl)c1)c1ccccc12 (stereo not given)
- ED50 [1]: 6.1 mg/kg
- ED50 [2]: 3.5 mg/kg
- ED50 [4]: 0.58 mg/kg

Compound: CN1CCC2(CC1)SC(c1ccccc1)c1ccc(F)cc12 (stereo not given)
- ED50 [1]: 2.8 mg/kg
- ED50 [2]: 1.8 mg/kg
- ED50 [4]: > 10 mg/kg

Compound: Br.Cc1cccc(C2SC3(CCN(C)CC3)c3ccccc32)c1 (stereo not given)
- ED50 [2]: ~20 mg/kg
- ED50 [4]: > 2 mg/kg

Compound: CN(C)CCCN1c2ccccc2CCc2ccc(Cl)cc21 [CLOMIPRAMINE]
- ED50 [5]: 0.73 mg/kg
- ED50 [4]: 3.1 mg/kg
- ED50 [6]: 3.5 mg/kg

Compound: Clc1cccc(C2SC3(CCNCC3)c3ccccc32)c1 (stereo not given)
- ED50 [1]: 1.8 mg/kg
- ED50 [2]: 0.52 mg/kg
- ED50 [7]: Seizures before dosing

Compound: Br.CN1CCC2(CC1)SC(c1ccc(Cl)cc1Cl)c1ccccc12 (stereo not given)
- ED50 [1]: 3.8 mg/kg
- ED50 [2]: 1.6 mg/kg
- ED50 [4]: 0.91 mg/kg

Compound: Fc1ccccc1C1SC2(CCNCC2)c2ccccc21 (stereo not given)
- ED50 [1]: 6.6 mg/kg
- ED50 [2]: 0.78 mg/kg
- ED50 [4]: 3.9 mg/kg

Compound: Clc1ccc(C2SC3(CCNCC3)c3ccccc32)c(Cl)c1 (stereo not given)
- ED50 [1]: 3.8 mg/kg
- ED50 [2]: 2.4 mg/kg
- ED50 [4]: 2.2 mg/kg

Compound: CN1CCC2(CC1)SC(c1cccc(C(F)(F)F)c1)c1ccccc12 (stereo not given)
- ED50 [1]: 1.6 mg/kg
- ED50 [2]: 0.73 mg/kg
- ED50 [4]: 0.52 mg/kg

Compound: CN1CCC2(CC1)SC(c1ccccc1Cl)c1ccccc12 (stereo not given)
- ED50 [1]: 3.6 mg/kg
- ED50 [2]: 0.6 mg/kg
- ED50 [4]: 10.1 mg/kg

Compound: Br.CN1CCC2(CC1)SC(c1cccc(Cl)c1)c1ccccc12 (stereo not given)
- ED50 [1]: 1.3 mg/kg
- ED50 [8]: Seizures before dosing
- ED50 [2]: 0.9 mg/kg

Compound: Br.CN1CCC2(CC1)SC(c1ccccc1F)c1ccccc12 (stereo not given)
- ED50 [1]: 2.1 mg/kg
- ED50 [2]: 3 mg/kg
- ED50 [4]: > 10 mg/kg

Compound: Fc1ccc(C2SC3(CCNCC3)c3ccccc32)cc1 (stereo not given)
- ED50 [1]: 2.1 mg/kg
- ED50 [2]: 0.67 mg/kg
- ED50 [4]: 0.32 mg/kg

Compound: Cc1cccc(C2SC3(CCNCC3)c3ccccc32)c1 (stereo not given)
- ED50 [1]: 2.9 mg/kg
- ED50 [2]: 1.9 mg/kg
- ED50 [4]: 0.71 mg/kg

Compound: CNCCCN1c2ccccc2CCc2ccccc21 [DESIPRAMINE]
- ED50 [5]: 0.8 mg/kg
- ED50 [4]: > 10 mg/kg
- ED50 [6]: 1.6 mg/kg

Compound: c1ccc(C2SC3(CCNCC3)c3ccccc32)cc1 (stereo not given)
- ED50 [9]: 1.1 mg/kg
- ED50 [2]: 1.1 mg/kg
- ED50 [4]: 3 mg/kg

Compound: CN1CCC2(CC1)SC(c1ccccc1)c1ccccc12 (stereo not given)
- ED50 [5]: 2.5 mg/kg
- ED50 [4]: 3.4 mg/kg
- ED50 [6]: 4.6 mg/kg

Compound: Cc1ccc(C2SC3(CCN(C)CC3)c3ccccc32)cc1 (stereo not given)
- ED50 [2]: ~3 mg/kg
- ED50 [4]: 1 mg/kg

Compound: FC(F)(F)c1cccc(C2SC3(CCNCC3)c3ccccc32)c1 (stereo not given)
- ED50 [1]: 1.7 mg/kg
- ED50 [2]: 1.2 mg/kg

Compound: Fc1cccc(C2SC3(CCNCC3)c3ccccc32)c1 (stereo not given)
- ED50 [1]: 3.1 mg/kg
- ED50 [4]: 0.16 mg/kg

Compound: Cc1ccc(C2SC3(CCNCC3)c3ccccc32)cc1 (stereo not given)
- ED50 [1]: 3.6 mg/kg
- ED50 [2]: 0.69 mg/kg
- ED50 [4]: 0.16 mg/kg

Compound: Cc1ccccc1C1SC2(CCN(C)CC2)c2ccccc21 (stereo not given)
- ED50 [1]: 1.3 mg/kg
- ED50 [2]: 0.77 mg/kg
- ED50 [4]: > 10 mg/kg

Compound: CN(C)CCC=C1c2ccccc2CCc2ccccc21 [AMITRIPTYLINE]
- ED50 [1]: 7.8 mg/kg
- ED50 [2]: 1.5 mg/kg
- ED50 [4]: 7.1 mg/kg
